Experimental data reported in article PMC2748801 (Journal of the American Chemical Society, 2009).
Square brackets hold non-standard residues; d marks the D form. Ends that are not written are not given here. Orn = NCCC[C@H](N)C(=O)O; Dab = NCC[C@H](N)C(=O)O; Dap = NC[C@H](N)C(=O)O

Assays:
[1] = Circular dichroism, α-helical content of peptide alone; format: physicochemical; settings: CD; for helicity (first value): 10 mM H3PO4, 20 °C; for helicity (second value): 50% TFE in 10 mM H3PO4, 20 °C
Method in brief: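 Far-UV CD spectra of each free peptide, with no RNA, at 20 °C under temperature control, in 10 mM H3PO4 and in 50% TFE in the same buffer. Scans ran 190–250 nm with 1 nm bandwidth, 0.5 nm data pitch, 20 nm/min, 16 s response and 0.1 cm path, averaging three accumulations. α-Helical content was calculated from the spectra.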

[2] = tested on: hairpin from IRES domain IV of HCV (IRES); format: binding; settings: for Discrimination ratio against IRES RNA: average Kd against other hairpins (RRE, TAR, 16S A-site)/Kd against IRES; for Kd against IRES hairpin (in words): fluorescence anisotropy, 3i and 3j relative to 3d

Row | Substance | helicity (first value) [1] | helicity (second value) [1] | Discrimination ratio against IRES RNA [2] | Kd against IRES hairpin (in words) [2]
1 | Ac-LKKLWKLLKKLLKLAG-NH2 [2p] | 20% | 56% | 3.3 | 
2 | LKKLLKLL[Orn]KLLKWAG [3f] | 36% | 58% | 1.0 | 
3 | Ac-LKKWLKLLKKLLKLAG-NH2 [2o] | 4.6% | 52% | 5.5 | 
4 | LKKLLKLLKKLL[Dap]LAG [2i] | 39% | 54% | 12 | 
5 | LKKLLKLL[Orn]KLLKLAG [2d] | 28% | 57% | 9.1 | 
6 | LKKLL[Dab]LLKKLL[Dap]LAG [2l] | 40% | 50% | 13 | 
7 | LKKLLKLLKKLL[Orn]LAG [2g] | 36% | 53% | 3.3 | 
8 | Ac-LKKLLKLLKKLLKWAG-NH2 [2u] | 20% | 52% | 14 | subnanomolar
9 | LKKLLKWLKKLL[Dap]LAG [3c] | 29% | 36% | 17 | 
10 | LKKLL[Dab]LL[Orn]KLL[Dap]LAG [2m] | 49% | 69% | 4.9 | 
11 | LKKLL[Dab]LLKKLLKWAG [3e] | 39% | 45% | 28 | 
12 | LKKLLKLL[Orn]KLL[Dap]WAG [3h] | 12% | 56% | 1.6 | 
13 | LKKLLKLL[Dap]KLLKLAG [2f] | 25% | 57% | 0.6 | 
14 | LKKLLKLLKKLL[Dab]LAG [2h] | 24% | 34% | 2.0 | 
15 | LKKLLKWL[Orn]KLLKLAG [3b] | 34% | 52% | 4.2 | 
16 | LKKLL[Dab]LL[Orn]KLLKLAG [2j] | 49% | 57% | 6.3 | 
17 | LKKLLKLL[Dab]KLLKLAG [2e] | 43% | 57% | 6.5 | 
18 | Ac-LKKLLKWLKKLLKLAG-NH2 [2q] | 19% | 71% | 15 | subnanomolar
19 | Ac-LKKLLKLLKKWLKLAG-NH2 [2s] | 27% | 60% | 5.8 | 
20 | LKKLLKWL[Orn]KLL[Dap]LAG [3d] | 32% | 38% | 45 | 
21 | Ac-WKKLLKLLKKLLKLAG-NH2 [2n] | 48% | 65% | 2.4 | subnanomolar
22 | LKKLL[Dab]WLKKLLKLAG [3a] | 29% | 55% | 10 | 
23 | Ac-LKKLLKLWKKLLKLAG-NH2 [2r] | 14% | 59% | 0.67 | 
24 | LKKLL[Dab]LLKKLLKLAG [2b] | 23% | 63% | 6.3 | 
25 | Ac-LKKLLKLLKKLWKLAG-NH2 [2t] | 12% | 58% | 5.8 | 
26 | LKKLLKLL[Orn]KLL[Dap]LAG [2k] | 48% | 61% | 25 | 
27 | LKKLL[Orn]LLKKLLKLAG [2a] | 13% | 82% | 2.5 | 
28 | LKKLL[Dap]LLKKLLKLAG [2c] | 26% | 61% | 2.4 | 
29 | LKKLLKLLKKLL[Dap]WAG [3g] | 41% | 63% | 9.4 | 
